Assay results taken from paper PMC2791397 (Biochimica et biophysica acta, 2009).

Experiments:
Hmt1p = Hmt1p (Saccharomyces cerevisiae, UniProt P38074); test: Kinetic studies of Hmt1p-mediated H4 peptide methylation; format: biochemical, budding yeast Saccharomyces cerevisiae; conditions: peptide 0.01 to 10 μM, 3.3 μM 3H-SAM, app. 25 ng GST-Hmt1p, pH 8.0, 30°C, 3 min; Hanes/Wolffe plot; average, n ranging from 2 to 8
[1] = tested on: Imidazoleglycerol-phosphate dehydratase (His3p); conditions: cited from earlier work
yeast cells = test: Cellular growth in the presence of varying concentrations of 3-AT; format: cell-based, budding yeast Saccharomyces cerevisiae; conditions: 30°C, three to five days
Method in brief: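 BY4742-background strains (MATα his3Δ1 leu2Δ0 lys2Δ0 ura3Δ0; isogenic MATa dot1Δ or hmt1Δ) made HIS+ by transformation with a 1.75 kb HIS3 fragment. GCN5 deleted with a gcn5::hisG-URA3-hisG fragment. Log-phase cells from rich medium were serially diluted, spotted onto SC –His plates containing varying 3-AT concentrations, and scored for growth.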

Hmt1p, sequence (P38074 whole entry): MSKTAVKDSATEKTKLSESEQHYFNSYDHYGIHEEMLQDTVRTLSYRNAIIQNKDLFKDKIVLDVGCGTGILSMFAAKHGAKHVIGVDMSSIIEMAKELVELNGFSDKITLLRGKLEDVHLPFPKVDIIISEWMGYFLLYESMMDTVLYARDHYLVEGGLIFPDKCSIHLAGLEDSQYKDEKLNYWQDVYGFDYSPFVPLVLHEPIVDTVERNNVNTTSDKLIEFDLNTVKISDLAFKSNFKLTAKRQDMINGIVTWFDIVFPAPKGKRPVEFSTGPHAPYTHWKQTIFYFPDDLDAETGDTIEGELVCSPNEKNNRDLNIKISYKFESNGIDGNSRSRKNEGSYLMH

Compound	Km (Hmt1p) [µM]	inhibition of Imidazoleglycerol-phosphate dehydratase [1]	sensitivity to 3-AT, dot1 deletion (yeast cells; dot1! cells, SC -His plates)	sensitivity to 3-AT, gcn5 deletion (yeast cells; gcn5! cells, SC -His plates)	resistance to 3-AT, gcn5 hmt1 double knockout (yeast cells; gcn5! hmt1! cells vs gcn5! strain, SC -His plates)	sensitivity to 3-AT, hmt1 deletion (yeast cells; hmt1! cells, 20- and 40-mM 3-AT plates, SC -His)
Ac.K8: synthetic histone H4 peptide (residues 1–18) with acetyllysine at position 8	0.059 ± 0.02	–	–	–	–	–
Nc1nc[nH]n1 [3-AT, 3-amino-1,2,4-triazole]	–	competitive inhibitor	did not have an obvious effect	hypersensitive	significantly higher resistance to 3-AT	sustain higher concentrations of 3-AT
